Results taken from paper PMC7127590 (European Journal of Medicinal Chemistry, 2010).
Converted amounts (≈) assume the structure as drawn. “Also recorded” adds a separate entry of the source. Like-named read-outs stand apart in the source and are kept apart here.

Assays:
Type in all cases: cell-based
HeLa cells = experiment: cytotoxicity in uninfected HeLa cells; settings: HeLa cell cultures, microscopically detectable alteration of cell morphology
In short: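 Uninfected HeLa cells were treated with serial dilutions of test compound, run in parallel with the CPE-reduction antiviral assay. Minimum cytotoxic concentration was the lowest concentration causing microscopically detectable alteration of normal cell morphology. CC50 was the 50% cytotoxic concentration, measured as cell viability by the colorimetric formazan-based MTS assay.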

Bacillus subtilis = experiment: MIC by tube dilution, B. subtilis; settings: 24 h, read-out: pMICbs (Eq. (2)) Obs.
In short: (§1)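 Tube-dilution MIC. Test compound was dissolved in DMSO at 100 μg/mL, then serially diluted in double-strength nutrient broth (I.P.). Tubes were incubated at 37 °C for 24 h. MIC was the lowest concentration that inhibited microbial growth. MIC values were converted to pMIC for QSAR.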

Escherichia coli = experiment: MIC by tube dilution, E. coli; settings: 24 h, read-out: pMICec (Eq. (3)) Obs.
In short: as §1

Candida albicans = experiment: MIC by tube dilution, C. albicans; settings: 48 h
[1] = test system: S. aureus, B. subtilis, E. coli, C. albicans and A. niger; experiment: average antimicrobial activity
In short: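 Tube-dilution MIC with test compound dissolved in DMSO at 100 μg/mL. Bacteria grew in double-strength nutrient broth at 37 °C for 24 h. C. albicans grew in Sabouraud dextrose broth at 37 °C for 48 h, and A. niger in the same broth at 25 °C for 7 days. MIC was the lowest growth-inhibiting concentration, converted to pMIC. pMICam = mean of the five pMIC values.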

Staphylococcus aureus = experiment: MIC by tube dilution, S. aureus; settings: 24 h, read-out: pMICsa (Eq. (1)) Obs.
In short: as §1

[2] = test system: Vesicular stomatitis virus
B. subtilis = experiment: MBC determination, B. subtilis; settings: static when MBC 3-fold higher than MIC
In short: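 100 μL of culture from each tube that stayed clear in the MIC test was subcultured on fresh medium. MBC was the lowest compound concentration producing a 99.9% end-point reduction.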

[3] = read-out: pMICca (Eq. (4)) Obs.
[4] = read-out: pMICam (Eq. (9)) Obs.
[5] = read-out: pMICam MLR (Eq. (10)) Obs.

SMILES	Cytotoxicity Minimum cytotoxic conc. (HeLa cells)	MIC (Bacillus subtilis) [µM]	MIC (Escherichia coli) [µM]	MIC (Candida albicans; [3]) [µM]	MIC [1, 4] [µM]	MIC [1, 5] [µM]	MIC (Staphylococcus aureus) [µM]	antiviral activity against Vesicular stomatitis virus (VSV), in words [2]	MIC (Candida albicans; read-out: pMICca) [µM]	bacteriostatic/bactericidal action against B. subtilis (B. subtilis)
Nc1ncnc2c1ncn2C[C@H](O)CO [(S)-DHPA, reference compound]	>250 µM	–	–	–	–	–	–	–	–	–
CCCCCCCCCCCC(=O)N/N=C/c1ccccc1 [Compound 1]	–	50.1 (≈ 15.2 µg/mL)	41.7 (≈ 12.6 µg/mL)	61.7 (≈ 18.6 µg/mL)	50.1 (≈ 15.2 µg/mL)	50.1 (≈ 15.2 µg/mL)	41.7 (≈ 12.6 µg/mL)	–	–	–
CCCCCCCCCCCCCC(=O)N/N=C/c1ccccc1 [Compound 2]	–	38 (≈ 12.6 µg/mL)	43.7 (≈ 14.4 µg/mL)	57.5 (≈ 19 µg/mL)	45.7 (≈ 15.1 µg/mL)	45.7 (≈ 15.1 µg/mL)	38 (≈ 12.6 µg/mL)	–	–	–
CCCCCCCCCCCCCCCC(=O)N/N=C/c1ccccc1 [Compound 3]	–	34.7 (≈ 12.4 µg/mL)	31.6 (≈ 11.3 µg/mL)	17.4 (≈ 6.23 µg/mL)	38.9 (≈ 13.9 µg/mL)	38.9 (≈ 13.9 µg/mL)	34.7 (≈ 12.4 µg/mL)	–	–	–
CCCCCCCCCCCCCCCCCC(=O)N/N=C/c1ccccc1 [Compound 4]	–	32.4 (≈ 12.5 µg/mL)	16.2 (≈ 6.27 µg/mL)	8.13 (≈ 3.14 µg/mL)	24.5 (≈ 9.49 µg/mL)	24.5 (≈ 9.49 µg/mL)	32.4 (≈ 12.5 µg/mL)	–	–	–
C/C=C/C=C/C(=O)N/N=C/c1ccccc1 [Compound 5]	–	58.9 (≈ 12.6 µg/mL)	58.9 (≈ 12.6 µg/mL)	117 (≈ 25.2 µg/mL)	58.9 (≈ 12.6 µg/mL)	58.9 (≈ 12.6 µg/mL)	58.9 (≈ 12.6 µg/mL)	–	–	–
O=C(/C=C/c1ccccc1)N/N=C/c1ccccc1 [Compound 6]	–	50.1 (≈ 12.5 µg/mL)	50.1 (≈ 12.5 µg/mL)	12.6 (≈ 3.15 µg/mL)	33.1 (≈ 8.29 µg/mL)	33.1 (≈ 8.29 µg/mL)	50.1 (≈ 12.5 µg/mL)	–	–	–
Cc1cccc(C(=O)N/N=C/c2ccccc2)c1 [Compound 7]	–	52.5 (≈ 12.5 µg/mL)	52.5 (≈ 12.5 µg/mL)	13.2 (≈ 3.14 µg/mL)	34.7 (≈ 8.26 µg/mL)	34.7 (≈ 8.26 µg/mL)	52.5 (≈ 12.5 µg/mL)	–	–	–
Cc1ccc(C(=O)N/N=C/c2ccccc2)cc1 [Compound 8]	–	52.5 (≈ 12.5 µg/mL)	52.5 (≈ 12.5 µg/mL)	45.7 (≈ 10.9 µg/mL)	38.9 (≈ 9.27 µg/mL)	38.9 (≈ 9.27 µg/mL)	52.5 (≈ 12.5 µg/mL)	–	–	–
COc1cc(OC)cc(C(=O)N/N=C/c2ccccc2)c1 [Compound 9]	100 µg/mL	43.7 (≈ 12.4 µg/mL)	43.7 (≈ 12.4 µg/mL)	11 (≈ 3.12 µg/mL)	28.8 (≈ 8.2 µg/mL)	28.8 (≈ 8.2 µg/mL)	43.7 (≈ 12.4 µg/mL)	active; also recorded: antiviral potential	–	–
O=C(N/N=C/c1ccccc1)c1cc([N+](=O)[O-])cc([N+](=O)[O-])c1 [Compound 10]	–	39.8 (≈ 12.5 µg/mL)	39.8 (≈ 12.5 µg/mL)	20 (≈ 6.27 µg/mL)	30.2 (≈ 9.49 µg/mL)	30.2 (≈ 9.49 µg/mL)	39.8 (≈ 12.5 µg/mL)	–	20 (≈ 6.27 µg/mL)	–
CCCCCCCCCCCC(=O)N/N=C/c1ccccc1Cl [Compound 11]	–	37.2 (≈ 12.5 µg/mL)	15.8 (≈ 5.34 µg/mL)	18.6 (≈ 6.27 µg/mL)	27.5 (≈ 9.28 µg/mL)	27.5 (≈ 9.28 µg/mL)	37.2 (≈ 12.5 µg/mL)	–	–	–
CCCCCCCCCCCCCC(=O)N/N=C/c1ccccc1Cl [Compound 12]	–	33.9 (≈ 12.4 µg/mL)	33.9 (≈ 12.4 µg/mL)	75.9 (≈ 27.7 µg/mL)	46.8 (≈ 17.1 µg/mL)	46.8 (≈ 17.1 µg/mL)	33.9 (≈ 12.4 µg/mL)	–	–	–
CCCCCCCCCCCCCCCC(=O)N/N=C/c1ccccc1Cl [Compound 13]	–	32.4 (≈ 12.7 µg/mL)	31.6 (≈ 12.4 µg/mL)	7.94 (≈ 3.12 µg/mL)	26.9 (≈ 10.6 µg/mL)	26.9 (≈ 10.6 µg/mL)	31.6 (≈ 12.4 µg/mL)	–	–	active bactericidal agents
CCCCCCCCCCCCCCCCCC(=O)N/N=C/c1ccccc1Cl [Compound 14]	–	29.5 (≈ 12.4 µg/mL)	29.5 (≈ 12.4 µg/mL)	14.8 (≈ 6.23 µg/mL)	28.8 (≈ 12.1 µg/mL)	28.8 (≈ 12.1 µg/mL)	29.5 (≈ 12.4 µg/mL)	–	–	active bactericidal agents
C/C=C/C=C/C(=O)N/N=C/c1ccccc1Cl [Compound 15]	–	50.1 (≈ 12.5 µg/mL)	50.1 (≈ 12.5 µg/mL)	25.1 (≈ 6.25 µg/mL)	39.8 (≈ 9.9 µg/mL)	39.8 (≈ 9.9 µg/mL)	50.1 (≈ 12.5 µg/mL)	–	–	–
O=C(/C=C/c1ccccc1)N/N=C/c1ccccc1Cl [Compound 16]	–	43.7 (≈ 12.4 µg/mL)	43.7 (≈ 12.4 µg/mL)	17.4 (≈ 4.95 µg/mL)	30.2 (≈ 8.6 µg/mL)	30.2 (≈ 8.6 µg/mL)	43.7 (≈ 12.4 µg/mL)	–	17.4 (≈ 4.95 µg/mL)	–
Cc1cccc(C(=O)N/N=C/c2ccccc2Cl)c1 [Compound 17]	–	45.7 (≈ 12.5 µg/mL)	45.7 (≈ 12.5 µg/mL)	45.7 (≈ 12.5 µg/mL)	42.7 (≈ 11.6 µg/mL)	42.7 (≈ 11.6 µg/mL)	45.7 (≈ 12.5 µg/mL)	–	–	–
Cc1ccc(C(=O)N/N=C/c2ccccc2Cl)cc1 [Compound 18]	–	45.7 (≈ 12.5 µg/mL)	45.7 (≈ 12.5 µg/mL)	24.5 (≈ 6.69 µg/mL)	35.5 (≈ 9.68 µg/mL)	35.5 (≈ 9.68 µg/mL)	45.7 (≈ 12.5 µg/mL)	–	24.5 (≈ 6.69 µg/mL)	–
COc1cc(OC)cc(C(=O)N/N=C/c2ccccc2Cl)c1 [Compound 19]	100 µg/mL	38.9 (≈ 12.4 µg/mL)	38.9 (≈ 12.4 µg/mL)	9.77 (≈ 3.12 µg/mL)	27.5 (≈ 8.78 µg/mL)	27.5 (≈ 8.78 µg/mL)	38.9 (≈ 12.4 µg/mL)	active; also recorded: antiviral potential	–	–
O=C(N/N=C/c1ccccc1Cl)c1cc([N+](=O)[O-])cc([N+](=O)[O-])c1 [Compound 20]	–	35.5 (≈ 12.4 µg/mL)	35.5 (≈ 12.4 µg/mL)	8.91 (≈ 3.11 µg/mL)	25.1 (≈ 8.76 µg/mL)	25.1 (≈ 8.76 µg/mL)	35.5 (≈ 12.4 µg/mL)	–	–	–
NC(=O)c1ncn([C@@H]2O[C@H](CO)[C@@H](O)[C@H]2O)n1 [Ribavirin, reference compound]	>250 µM	–	–	–	–	–	–	–	–	–
